According to ChEMBL document CHEMBL5674882, “Benzolactam-related compounds promote apoptosis of HIV-infected human cells via protein kinase C-induced HIV latency reversal” (J Biol Chem, 2019):
Active and inactive are the calls of the source. No cut-off for these calls is given here.

Tests used:
[1] = molecular target: T1, Protein kinase C (PKC) (Homo sapiens) (UniProt O94806+P41743+P17252+P05129+Q05655+P05771+Q05513+Q02156+P24723+Q15139+Q04759); test: Activation of PKC in human ACH-2 cells infected with latent HIV-1 assessed as reversal of HIV-1 latency by measuring increase in p24 antigen level at 1 to 10000 nM incubated for 48 hrs by chemiluminescent enzyme immunoassay; format: cell-based; settings: ACH-2 cell line, dose 1-10000 nM
Outline: (§1)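 ACH-2 or U1 cells (5 × 10^5 cells/ml) incubated 48 h with graded drug concentrations. Supernatant p24 antigen measured by automated chemiluminescent immunoassay. EC50 calculated taking the maximum response with excess PMA as 100%. Means ± S.D. of three independent experiments.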

[2] = molecular target: T1, Protein kinase C (PKC) (Homo sapiens); test: Activation of PKC in human U1 cells infected with latent HIV-1 assessed as reversal of HIV-1 latency by measuring increase in p24 antigen level at 1 to 10000 nM incubated for 48 hrs by chemiluminescent enzyme immunoassay; format: cell-based; settings: dose 1-10000 nM; outline: as §1
[3] = molecular target: Protein kinase C (PKC); test: Activation of PKC in human ACH-2 cells infected with latent HIV-1 assessed as reversal of HIV-1 latency by measuring increase in p24 antigen level incubated for 48 hrs by chemiluminescent enzyme immunoassay; format: cell-based; settings: ach-2 cell line
[4] = molecular target: Protein kinase C (PKC); test: Activation of PKC in human U1 cells infected with latent HIV-1 assessed as reversal of HIV-1 latency by measuring increase in p24 antigen level incubated for 48 hrs by chemiluminescent enzyme immunoassay; format: cell-based
[5] = Toxicity in human A3.01 cells assessed as reduction in cell viability after 48 hrs by WST8 assay; format: cell-based
Outline: (§2)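 Parental, uninfected lines (A3.01 for ACH-2, U937 for U1) at 5 × 10^5 cells/ml cultured with or without drug. Viable cells read at 48 h (day 2) and expressed as % of untreated control. CC50 taken as the concentration lowering viability by 50%.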

[6] = Toxicity in human U-937 cells assessed as reduction in cell viability after 48 hrs by WST8 assay; format: cell-based; outline: as §2
[7] = Toxicity in human PBMC assessed as reduction in cell viability after 5 days by WST8 assay; format: cell-based; settings: time 5 day
Outline: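 PBMC from a healthy donor exposed to drug, with viability determined at day 5. CC50 is the concentration reducing viability by 50%.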

[8] = system: ACH-2 cell line; test: Induction of apoptosis in human ACH-2 cells at 1 uM after 48 hrs by PI/annexin-V staining based flow cytometry; format: functional
[9] = system: U1; test: Induction of apoptosis in human U1 cells at 1 uM after 48 hrs by PI/annexin-V staining based flow cytometry; format: functional
[10] = system: ACH-2 cell line; test: Induction of apoptosis in human ACH-2 cells at 1 uM incubated for 48 hrs after pre-incubated for 2 hrs with 20 uM caspase inhibitor Q-VD-Oph by propidium iodide/annexin-V staining based flow cytometry; format: functional, cell-based
Outline: (§3)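 ACH-2 or U1 cells pretreated 2 h with 20 µM pan-caspase inhibitor Q-VD-Oph, then exposed to 1 µM compound for 48 h. Annexin-V/PI staining by flow cytometry; apoptotic proportions compared with and without Q-VD-Oph. Mean ± S.D.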

[11] = system: U1; test: Induction of apoptosis in human U1 cells at 1 uM incubated for 48 hrs after pre-incubated for 2 hrs with 20 uM caspase inhibitor Q-VD-Oph by propidium iodide/annexin-V staining based flow cytometry; format: functional, cell-based; outline: as §3
[12] = molecular target: T1, Protein kinase C (PKC) (Homo sapiens); test: Activation of PKC in human J-Lat 6.3 cells infected with latent HIV-1 assessed as reversal of HIV-1 latency by measuring increase of GFP-positive cells at 10 uM in presence of pan-PKC inhibitor Go-6983 incubated for 24 hrs by flow cytometry; format: cell-based
Outline: (§4)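 J-Lat 6.3 cells pretreated 3 h with a PKC inhibitor: Gö 6983 1 µM, Gö 6976 1 µM, GF 109203X 1 µM, PKCθ/δ inhibitor 10 µM, or Rottlerin 1 µM. Then exposed to 10 µM compound for 24 h; GFP-positive cells counted by flow cytometry. Mean ± S.D.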

[13] = molecular target: T1, Protein kinase C (PKC) (Homo sapiens); test: Activation of PKC in human J-Lat 6.3 cells infected with latent HIV-1 assessed as reversal of HIV-1 latency by measuring increase of GFP-positive cells at 10 uM in presence of PKC alpha/beta inhibitor Go-6976 incubated for 24 hrs by flow cytometry; format: cell-based; outline: as §4
[14] = molecular target: T1, Protein kinase C (PKC) (Homo sapiens); test: Activation of PKC in human J-Lat 6.3 cells infected with latent HIV-1 assessed as reversal of HIV-1 latency by measuring increase of GFP-positive cells at 10 uM in presence of PKC alpha/beta/gamma inhibitor GF109203X incubated for 24 hrs by flow cytometry; format: cell-based; outline: as §4
[15] = molecular target: T1, Protein kinase C (PKC) (Homo sapiens); test: Activation of PKC in human J-Lat 6.3 cells infected with latent HIV-1 assessed as reversal of HIV-1 latency by measuring increase of GFP-positive cells at 10 uM in presence of PKC theta/delta/epsilon/eta inhibitor PKCtheta/delta inhibitor incubated for 24 hrs by flow cytometry; format: cell-based; outline: as §4
[16] = molecular target: T1, Protein kinase C (PKC) (Homo sapiens); test: Activation of PKC in human J-Lat 6.3 cells infected with latent HIV-1 assessed as reversal of HIV-1 latency by measuring increase of GFP-positive cells at 10 uM in presence of PKC delta inhibitor Rottlerin incubated for 24 hrs by flow cytometry; format: cell-based; outline: as §4
[17] = system: ACH-2 cell line; test: Induction of apoptosis in human ACH-2 cells at 1 uM incubated for 48 hrs by propidium iodide/annexin-V staining based flow cytometry (reference value: 3.16%); format: functional
[18] = system: U1; test: Induction of apoptosis in human U1 cells at 1 uM incubated for 48 hrs by propidium iodide/annexin-V staining based flow cytometry (reference value: 3.16%); format: functional
[19] = system: J-Lat 6.3; test: Induction of apoptosis in human J-Lat 6.3 cells at 1 uM incubated for 48 hrs by propidium iodide/annexin-V staining based flow cytometry (reference value: 3.16%); format: functional
[20] = system: ACH-2 cell line; test: Induction of apoptosis in human ACH-2 cells assessed as caspase-3 activation at 1 uM incubated for 24 hrs by flow cytometry; format: functional
Outline: (§5)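 Cells fixed in 1% paraformaldehyde, permeabilized, stained 30 min on ice with anti-active caspase-3 mAb, and analysed by flow cytometry. Three independent experiments.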

[21] = system: U1; test: Induction of apoptosis in human U1 cells assessed as caspase-3 activation at 1 uM incubated for 24 hrs by flow cytometry; format: functional; outline: as §5
[22] = system: J-Lat 6.3; test: Induction of apoptosis in human J-Lat 6.3 cells assessed as caspase-3 activation at 1 uM incubated for 24 hrs by flow cytometry; format: functional; outline: as §5
[23] = Induction of apoptosis in human CEM A3.01 cells assessed as caspase-3 activation at 1 uM incubated for 24 hrs by flow cytometry; format: functional; outline: as §5
[24] = system: U-937; test: Induction of apoptosis in human U-937 cells assessed as caspase-3 activation at 1 uM incubated for 24 hrs by flow cytometry; format: functional; outline: as §5
[25] = system: Jurkat; test: Induction of apoptosis in human Jurkat cells assessed as caspase-3 activation at 1 uM incubated for 24 hrs by flow cytometry; format: functional; outline: as §5
[26] = system: ACH-2 cell line; test: Induction of apoptosis in human ACH-2 cells assessed as cleaved-PARP level at 1 uM incubated for 24 hrs by flow cytometry (reference value: 1.64%); format: functional
Outline: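 Cells fixed, permeabilized, stained on ice with anti-cleaved PARP (Asp-214) mAb; % cleaved-PARP cells by flow cytometry. Means ± S.D. of three independent experiments.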

[27] = system: U1; test: Induction of apoptosis in human U1 cells assessed as caspase-3 activation at 1 uM incubated for 24 hrs by flow cytometry (reference value: 1.86%); format: functional; outline: as §5
[28] = system: J-Lat 6.3; test: Induction of apoptosis in human J-Lat 6.3 cells assessed as caspase-3 activation at 1 uM incubated for 24 hrs by flow cytometry (reference value: 2.43%); format: functional; outline: as §5
[29] = system: J-Lat 6.3 (Homo sapiens); test: Induction of apoptosis in human J-Lat 6.3 cells at 1 uM incubated for 48 hrs after pre-incubated for 2 hrs with 20 uM caspase inhibitor Q-VD-Oph by propidium iodide/annexin-V staining based flow cytometry
[30] = Toxicity in human CD4+ T-cells assessed as increase in ratio of CD25+ cells incubated for 24 hrs by flow cytometry; format: cell-based; settings: cd4+ t cell
Outline: (§6)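 Primary CD4+ T-cells from healthy donors treated with drug for 24 h. Cells stained with anti-CD25 and anti-CD69 antibodies (plus CD3, CD4, HLA-DR) for 30 min on ice, then marker-positive proportions quantified by flow cytometry.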

[31] = Toxicity in human CD4+ T-cells assessed as increase in ratio of CD69+ cells incubated for 24 hrs by flow cytometry; format: cell-based; settings: cd4+ t cell; outline: as §6

Row | Compound | Activity ([1]; filed as activator) | Activity ([2]; filed as activator) | EC50 [3] [µM] | EC50 [4] [µM] | CC50 at 48 h [5] [µM] | CC50 at 48 h [6] [µM] | CC50 at 120 h [7] [µM] | Activity [8] [%] | Activity [9] [%] | Activity [10] | Activity [11] | Activity [17] [%] | Activity [18] [%] | Activity [19] [%] | Activity [20] [%] | Activity [21] [%] | Activity [22] [%] | Activity [23] [%] | Activity [24] [%] | Activity [25] [%] | other results
1 | CCCCCCCCCCc1ccc2c(c1)N(C)[C@H](C(C)C)C(=O)N[C@H](CO)CC2 | Active | Active | 1.54 | 4 | > 100 | > 100 | > 100 | – | – | – | – | – | – | – | – | – | – | – | – | – | –
2 | CCCCCCCCCCc1ccc2c(c1)N(C)[C@H](C(C)C)C(=O)N[C@H](CO)C2 | Active | Active | 0.43 | 2.33 | 17.8 | 39.2 | 18.9 | 20.4 | 6.1 | inactive | inactive | 18.2 | 5.9 | 7.95 | 11.5 | 8.42 | 2.25 | 1.26 | 0.127 | 0.587 | Activity [12]: inactive; Activity [13]: inactive; Activity [14]: inactive; Activity [15]: inactive; Activity [16]: inactive; Activity [26]: 10%; Activity [27]: 4.66%; Activity [28]: 4.35%; Activity [29]: inactive
3 | CC(C)[C@@H]1C(=O)N[C@H](CO)Cc2cc3c(cc2N1C)C(C)(C)CCC3(C)C | – | – | – | – | – | – | – | – | – | – | – | – | – | – | – | – | – | – | – | – | Activity [1]: inactive; Activity [2]: inactive
4 | CC(=O)O[C@@]12C[C@@H](C)[C@@]3(O)[C@@H](C=C(CO)C[C@]4(O)C(=O)C(C)=C[C@@H]34)[C@@H]1C2(C)C [PROSTRATIN] | – | – | – | – | > 100 | > 100 | > 100 | 37.7 | 14.1 | inactive | inactive | 34.7 | 12.7 | 13.7 | 14 | 29.9 | 8.66 | 1.06 | 0.307 | 1.47 | Activity [30]: Non-Toxic; Activity [31]: Non-Toxic; Activity [26]: 15.2%; Activity [27]: 7.83%; Activity [28]: 15.6%; Activity [29]: inactive
5 | CCCCCCCCCCc1ccc2c(c1)N(C)[C@@H](C(C)C)C(=O)N[C@H](CO)CC2 | – | – | – | – | – | – | – | – | – | – | – | – | – | – | – | – | – | – | – | – | Activity [1]: inactive; Activity [2]: inactive
6 | CC(C)[C@H]1C(=O)N[C@H](CO)Cc2cc3c(cc2N1C)C(C)(C)CCC3(C)C | Active | Active | 2.91 | 9.89 | 19.5 | 22.9 | 65.8 | – | – | – | – | – | – | – | – | – | – | – | – | – | –
7 | CC(C)[C@H]1C(=O)N[C@H](CO)Cc2c[nH]c3cccc(c23)N1C [INDOLACTUM] | Active | Active | 0.047 | 0.36 | > 100 | > 100 | > 100 | 47.1 | 18 | inactive | inactive | 45.1 | 17.7 | 15.7 | 24.2 | 30.5 | 14.1 | 2.69 | 0.584 | 1.72 | Activity [12]: inactive; Activity [13]: inactive; Activity [14]: inactive; Activity [15]: inactive; Activity [16]: inactive; Activity [26]: 24.2%; Activity [27]: 7.82%; Activity [28]: 22.2%; Activity [29]: inactive
